According to ChEMBL document CHEMBL3259644, “Dibenzo[1,4,5]thiadiazepine: a hardly-known heterocyclic system with neuroprotective properties of potential usefulness in the treatment of neurodegenerative diseases” (Eur J Med Chem, 2014):
pIC50: −log10 of the molar value.

Key:
SH-SY5Y [1] = test: Inhibition of calcium channel in human SH-SY5Y cells assessed as blockade of K+-evoked cytosolic calcium increase at 3 uM after 15 mins using Fluo-4/AM by fluorescence microplate reader analysis; format: cell-based
Procedure, shortened: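 Confluent cells loaded with Fluo-4/AM 4 µM for 1 h at 37 °C, washed twice in Krebs-Hepes, then 15 min at room temperature. Compound (3 µM) applied 10 min before K+ raised to 70 mM final. Triton X-100 (5%) and MnCl2 (1 mM) gave maximal and basal fluorescence. Nifedipine 3 µM as positive control. Mean of 3 experiments.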

Cholinesterase = Cholinesterase (Equus caballus, UniProt P81908); test: Inhibition of horse serum BuChE using butyrylthiocholine as substrate by UV spectroscopic analysis
SH-SY5Y [2] = test: Antioxidant activity in human SH-SY5Y cells assessed as rotenone-oligomycin-induced sequestering of mitochondrial free radicals at 0.3 uM after 120 mins using DCFH-DA by fluorescence microplate reader analysis; format: functional
Procedure, shortened: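 Intracellular ROS probe: cells grown to confluence, loaded with 10 µM DCFH-DA for 45 min, basal fluorescence read. Rotenone 30 µM, oligomycin A 10 µM and compound 0.3 µM then added together at t = 0. Fluorescence change read after 120 min (ex 485/em 520 nm). Trolox 0.3 µM served as positive control. Mean of 3 independent experiments.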

SH-SY5Y [3] = test: Neuroprotective activity in human SH-SY5Y cells assessed as protection against rotenone-oligomycin-induced toxicity at 3 uM co-incubated with rotenone-oligomycin measured after 24 hrs by lactate dehydrogenase release assay; format: functional
Procedure, shortened: (§1)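 Co-incubation: cells (10^5/well, serum-free DMEM) given compound together with rotenone 30 µM plus oligomycin A 10 µM for 24 h. Cell death by LDH release. Protection: basal LDH subtracted from toxin-induced release, normalized to 100%, then subtracted from 100. Mean of 4 independent experiments in triplicate.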

[4] = Cytotoxicity against human SH-SY5Y cells assessed as cell viability at 3 uM after 24 hrs by lactate dehydrogenase release assay; format: cell-based; conditions: read-out: Activity
Procedure, shortened: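 Cells plated at 10^5 per well at least 48 h beforehand, in serum-free DMEM, before confluence. Exposed to compound at 3 µM for 24 h. LDH released to medium measured by colorimetric kit (492/620 nm), expressed as extracellular versus total LDH.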

SH-SY5Y [5] = test: Neuroprotective activity in human SH-SY5Y cells assessed as protection against rotenone-oligomycin-induced toxicity at 3 uM preincubated for 24 hrs before rotenone-oligomycin addition measured after 24 hrs by lactate dehydrogenase release assay; format: functional
Procedure, shortened: (§2)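 Pre-incubation: compound given to cells (10^5/well, serum-free DMEM) for 24 h. Medium then replaced with fresh medium holding compound plus rotenone 30 µM and oligomycin A 10 µM for another 24 h. LDH release read. Protection = 100 minus normalized toxin-induced LDH release above basal. Mean of 4 independent experiments in triplicate.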

[6] = Permeability of the compound by PAMPA; format: physicochemical; conditions: read-out: permeability
Procedure, shortened: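 PAMPA-BBB: filter impregnated with porcine brain lipid in dodecane (20 mg/mL). Compound at 100 µg/mL in PBS pH 7.4:ethanol 70:30 in donor. Acceptor held PBS:ethanol 70:30. Incubated 240 min at 25 °C. Acceptor concentration read by UV-Vis at five wavelengths, in four wells, at least three runs. Mean ± SD. 10 reference drugs validated each run.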

SH-SY5Y [7] = test: Neuroprotective activity in human SH-SY5Y cells assessed as protection against rotenone-oligomycin-induced toxicity at 1 uM preincubated for 24 hrs before rotenone-oligomycin addition measured after 24 hrs by lactate dehydrogenase release assay; format: functional; procedure, shortened: as §2
SH-SY5Y [8] = test: Neuroprotective activity in human SH-SY5Y cells assessed as protection against rotenone-oligomycin-induced toxicity at 1 uM co-incubated with rotenone-oligomycin measured after 24 hrs by lactate dehydrogenase release assay; format: functional; procedure, shortened: as §1
SH-SY5Y [9] = test: Neuroprotective activity in human SH-SY5Y cells assessed as protection against rotenone-oligomycin-induced toxicity at 0.3 uM preincubated for 24 hrs before rotenone-oligomycin addition measured after 24 hrs by lactate dehydrogenase release assay; format: functional; procedure, shortened: as §2
SH-SY5Y [10] = test: Neuroprotective activity in human SH-SY5Y cells assessed as protection against rotenone-oligomycin-induced toxicity at 0.3 uM co-incubated with rotenone-oligomycin measured after 24 hrs by lactate dehydrogenase release assay; format: functional; procedure, shortened: as §1

Cholinesterase, sequence (P81908 whole entry): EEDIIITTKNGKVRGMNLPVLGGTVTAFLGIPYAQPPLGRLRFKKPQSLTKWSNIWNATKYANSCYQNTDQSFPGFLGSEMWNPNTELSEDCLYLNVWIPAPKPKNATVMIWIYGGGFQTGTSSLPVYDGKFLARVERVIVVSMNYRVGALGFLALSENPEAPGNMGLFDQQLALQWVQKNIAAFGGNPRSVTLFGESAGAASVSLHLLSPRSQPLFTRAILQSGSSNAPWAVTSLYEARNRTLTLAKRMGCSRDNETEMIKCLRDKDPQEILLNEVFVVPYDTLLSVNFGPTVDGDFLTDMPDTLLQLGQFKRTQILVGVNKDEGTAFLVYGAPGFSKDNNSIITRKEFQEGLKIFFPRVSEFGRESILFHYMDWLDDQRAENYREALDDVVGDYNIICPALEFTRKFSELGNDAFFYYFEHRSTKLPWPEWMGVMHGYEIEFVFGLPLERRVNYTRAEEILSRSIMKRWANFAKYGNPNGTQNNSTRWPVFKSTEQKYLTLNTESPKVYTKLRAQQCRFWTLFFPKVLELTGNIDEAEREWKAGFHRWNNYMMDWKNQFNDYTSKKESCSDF

## CC(=O)n1c2ccccc2sc2cc(Cl)ccc2n1C(C)=O
SH-SY5Y [1]
  inhibition: 21.5%
Cholinesterase
  pIC50: < 4.00
SH-SY5Y [2]
  Activity: 24.3%
SH-SY5Y [3]
  Activity: 63.2%
[4]
  viability at 24 h, 3 µM: 100%
SH-SY5Y [5]
  Activity: 81.5%
[6]
  Papp: 10.1 ×10⁻⁶ cm/s
SH-SY5Y [7]
  Activity: 76.6%
SH-SY5Y [8]
  Activity: 59.2%
SH-SY5Y [9]
  Activity: 64.8%
SH-SY5Y [10]
  Activity: 49%

## O=C(CCN1CCCC1)n1c2ccccc2sc2ccc(Cl)cc2n1C(=O)CCN1CCCC1
Cholinesterase
  pIC50: < 4.00
SH-SY5Y [3]
  Activity: 32.7%
[4]
  viability at 24 h, 3 µM: 100%
SH-SY5Y [5]
  Activity: 92.4%
[6]
  Papp: 3.7 ×10⁻⁶ cm/s
SH-SY5Y [7]
  Activity: 94.6%
SH-SY5Y [8]
  Activity: 45.9%
SH-SY5Y [9]
  Activity: 99.3%
SH-SY5Y [10]
  Activity: 40.7%

## CC(=O)n1[nH]c2ccc([N+](=O)[O-])cc2sc2ccccc21
Cholinesterase
  pIC50: < 4.00
SH-SY5Y [3]
  Activity: 21.9%
[4]
  viability at 24 h, 3 µM: 100%
SH-SY5Y [5]
  Activity: 72.7%
[6]
  Papp: 3.9 ×10⁻⁶ cm/s
SH-SY5Y [7]
  Activity: 75.8%
SH-SY5Y [8]
  Activity: 27.8%
SH-SY5Y [9]
  Activity: 83.8%
SH-SY5Y [10]
  Activity: 26.2%

## O=C(CN1CCCCC1)n1c2ccccc2sc2cccc(Cl)c2n1C(=O)CN1CCCCC1
Cholinesterase
  pIC50: 6.05
SH-SY5Y [3]
  Activity: 35.6%
[4]
  viability at 24 h, 3 µM: 100%
SH-SY5Y [5]
  Activity: 83.4%
[6]
  Papp: 7.3 ×10⁻⁶ cm/s
SH-SY5Y [7]
  Activity: 83.9%
SH-SY5Y [8]
  Activity: 38.2%
SH-SY5Y [9]
  Activity: 90.5%
SH-SY5Y [10]
  Activity: 43.3%

## CC(=O)n1c2ccccc2sc2cc(C(F)(F)F)ccc2n1C(C)=O
Cholinesterase
  pIC50: < 4.00
SH-SY5Y [3]
  Activity: 35.8%
[4]
  viability at 24 h, 3 µM: 100%
SH-SY5Y [5]
  Activity: 92.2%
[6]
  Papp: 4 ×10⁻⁶ cm/s
SH-SY5Y [7]
  Activity: 91.1%
SH-SY5Y [8]
  Activity: 35%
SH-SY5Y [9]
  Activity: 76.4%
SH-SY5Y [10]
  Activity: 20.7%

## CC(=O)n1c2ccccc2sc2ccc(Cl)cc2n1C(C)=O
Cholinesterase
  pIC50: < 4.00
SH-SY5Y [3]
  Activity: 38.3%
[4]
  viability at 24 h, 3 µM: 100%
SH-SY5Y [5]
  Activity: 91.1%
[6]
  Papp: 12.3 ×10⁻⁶ cm/s
SH-SY5Y [7]
  Activity: 88.9%
SH-SY5Y [8]
  Activity: 38.3%
SH-SY5Y [9]
  Activity: 79.8%
SH-SY5Y [10]
  Activity: 9.3%

## COc1ccc2c(c1)sc1ccccc1n(C(C)=O)n2C(C)=O
SH-SY5Y [1]
  inhibition: 13.1%
Cholinesterase
  pIC50: < 4.00
SH-SY5Y [2]
  Activity: 21.6%
SH-SY5Y [3]
  Activity: 53.8%
[4]
  viability at 24 h, 3 µM: 100%
SH-SY5Y [5]
  Activity: 95.7%
[6]
  Papp: 12.6 ×10⁻⁶ cm/s
SH-SY5Y [7]
  Activity: 97%
SH-SY5Y [8]
  Activity: 50.1%
SH-SY5Y [9]
  Activity: 89.7%
SH-SY5Y [10]
  Activity: 49.9%

## Clc1ccc2c(c1)Sc1ccccc1N=N2
Cholinesterase
  pIC50: < 4.00
SH-SY5Y [3]
  Activity: 38.8%
[4]
  viability at 24 h, 3 µM: 100%
SH-SY5Y [5]
  Activity: 84.4%
[6]
  Papp: 12.3 ×10⁻⁶ cm/s
SH-SY5Y [7]
  Activity: 90.2%
SH-SY5Y [8]
  Activity: 31.4%
SH-SY5Y [9]
  Activity: 90.3%
SH-SY5Y [10]
  Activity: 40.5%

## COC(=O)C1=C(C)NC(C)=C(C(=O)OC)C1c1ccccc1[N+](=O)[O-]
SH-SY5Y [1]
  inhibition: 47.9%

## O=C(CCN1CCCCC1)n1c2ccccc2sc2ccc(Cl)cc2n1C(=O)CCN1CCCCC1
SH-SY5Y [1]
  inhibition: 16.2%
Cholinesterase
  pIC50: < 4.00
SH-SY5Y [2]
  Activity: 18.8%
SH-SY5Y [3]
  Activity: 63%
[4]
  viability at 24 h, 3 µM: 100%
SH-SY5Y [5]
  Activity: 96.4%
[6]
  Papp: 5.3 ×10⁻⁶ cm/s
SH-SY5Y [7]
  Activity: 90.4%
SH-SY5Y [8]
  Activity: 55.4%
SH-SY5Y [9]
  Activity: 84.6%
SH-SY5Y [10]
  Activity: 53%

## Cc1c(C)c2c(c(C)c1O)CCC(C)(C(=O)O)O2 (stereo unspecified) [TROLOX]
SH-SY5Y [2]
  Activity: 22.3%
SH-SY5Y [3]
  Activity: 55.7%
SH-SY5Y [5]
  Activity: 56.1%

## CN(C)CCC(=O)n1c2ccccc2sc2ccc(Cl)cc2n1C(=O)CCN(C)C
Cholinesterase
  pIC50: 6.15
SH-SY5Y [3]
  Activity: 15.9%
[4]
  viability at 24 h, 3 µM: 100%
SH-SY5Y [5]
  Activity: 96.1%
[6]
  Papp: 14.2 ×10⁻⁶ cm/s
SH-SY5Y [7]
  Activity: 92.1%
SH-SY5Y [8]
  Activity: 20.4%
SH-SY5Y [9]
  Activity: 75.9%
SH-SY5Y [10]
  Activity: 8.1%

## CN1CCN(CC(=O)n2c3ccccc3sc3ccc(Cl)cc3n2C(=O)CN2CCN(C)CC2)CC1
SH-SY5Y [1]
  inhibition: 9.3%
Cholinesterase
  pIC50: < 4.00
SH-SY5Y [2]
  Activity: 24.3%
SH-SY5Y [3]
  Activity: 35.7%
[4]
  viability at 24 h, 3 µM: 100%
SH-SY5Y [5]
  Activity: 97.5%
[6]
  Papp: 5.9 ×10⁻⁶ cm/s
SH-SY5Y [7]
  Activity: 96.4%
SH-SY5Y [8]
  Activity: 42.6%
SH-SY5Y [9]
  Activity: 86%
SH-SY5Y [10]
  Activity: 50.6%
